ChEMBL document CHEMBL3407352, “Identification of anthranilamide derivatives as potential factor Xa inhibitors: drug design, synthesis and biological evaluation” (Eur J Med Chem, 2015)

Assays:
Coagulation factor X = Coagulation factor X (Homo sapiens, UniProt P00742); experiment: Inhibition of human factor 10a using acromogenic substrate S-2222 preincubated for 30 mins before substrate addition measured after 20 mins by spectrophotometry
Prothrombin = Prothrombin (Homo sapiens, UniProt P00734); experiment: Inhibition of human thrombin using acromogenic substrate S-2238 preincubated for 30 mins before substrate addition measured after 20 mins by spectrophotometry
Procedure, shortened: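 Compounds prepared at 10 mM, serially diluted to twelve concentrations in 50 mM Tris-Cl, 100 mM NaCl, 0.1% BSA, pH 7.4; mixed with enzyme (final: human fXa 0.003 U/mL; human thrombin 0.125 U/mL), incubated 30 min at 37 °C. Reaction started with chromogenic substrate (fXa: S-2222; thrombin: S-2238), monitored continuously 20 min at 405 nm; IC50 from mean of duplicates.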

[1] = Anticoagulant activity in plasma (unknown origin) assessed as concentration required to double the time for fibrin formation; type: functional
Procedure, shortened: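 Clotting times in plasma on automatic coagulometer per manufacturer's instructions; increasing inhibitor concentrations or solvent added to plasma, incubated 3 min at 37 °C, clotting times compared with appropriate control plasma.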

Sequence of Coagulation factor X (P00742 41-179 limits assumed): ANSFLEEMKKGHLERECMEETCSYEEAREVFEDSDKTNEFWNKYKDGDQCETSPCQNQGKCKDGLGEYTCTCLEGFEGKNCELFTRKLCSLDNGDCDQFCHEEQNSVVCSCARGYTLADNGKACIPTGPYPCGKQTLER
Sequence of Coagulation factor X (P00742 235-488 limits assumed): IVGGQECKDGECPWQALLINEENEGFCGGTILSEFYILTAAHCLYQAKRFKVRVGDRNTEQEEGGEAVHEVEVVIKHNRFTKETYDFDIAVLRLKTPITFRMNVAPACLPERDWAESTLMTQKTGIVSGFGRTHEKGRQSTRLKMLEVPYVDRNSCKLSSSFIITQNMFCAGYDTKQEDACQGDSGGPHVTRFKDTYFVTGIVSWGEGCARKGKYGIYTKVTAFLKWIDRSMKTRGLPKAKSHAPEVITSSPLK

**Q.** With `CN1CCC2N=C(C(=O)N[C@@H]3CCCC[C@@H]3CNC(=O)c3ccc(Cl)s3)SC2C1` (stereo partly drawn) as the compound, how does the IC50 (Coagulation factor X) read?
**A.** The IC50 was 27 nM.

**Q.** For `C[C@@H](C(=O)N1CCOCC1)N1CC[C@H](NS(=O)(=O)C2=Nc3ccc(Cl)cc3C2)C1=O`, which Ki (Coagulation factor X) is on record?
**A.** Its Ki is 90 nM.

**Q.** With `COc1ccc(NC(=O)C(=O)Nc2ccc(Cl)cn2)c(C(=O)Nc2ccc(N3CCOCC3=O)cc2)c1` as the compound, how does the IC50 (Coagulation factor X) read?
**A.** Its IC50 is 298 nM.

**Q.** With `COc1ccc(NC(=O)C(=O)Nc2ccccc2)c(C(=O)Nc2ccc(N3CCOCC3=O)cc2)c1` as the compound, how does the IC50 (Coagulation factor X) read?
**A.** Its IC50 is 1120 nM.

**Q.** Which IC50 (Coagulation factor X) does the source give for `COc1ccc(NC(=O)C(=O)Nc2ccccc2Cl)c(C(=O)Nc2ccc(N3CCOCC3=O)cc2)c1` here?
**A.** Its IC50 is 798 nM.

**Q.** For `COc1ccc(NC(=O)C(=O)Nc2cccc(Cl)c2)c(C(=O)Nc2ccc(N3CCOCC3=O)cc2)c1`, which IC50 (Coagulation factor X) is on record?
**A.** Its IC50 is 621 nM.

**Q.** With `COc1ccc(NC(=O)C(=O)Nc2ccc(Cl)cc2)c(C(=O)Nc2ccc(N3CCOCC3=O)cc2)c1` as the compound, how does the IC50 (Coagulation factor X) read?
**A.** Its IC50 is 452 nM.

**Q.** For `COc1ccc(NC(=O)C(=O)Nc2ccc(F)cc2)c(C(=O)Nc2ccc(N3CCOCC3=O)cc2)c1`, which IC50 (Coagulation factor X) is on record?
**A.** Its IC50 is 678 nM.

**Q.** With `COc1ccc(NC(=O)C(=O)Nc2ccccc2OC)c(C(=O)Nc2ccc(N3CCOCC3=O)cc2)c1` as the compound, how does the IC50 (Coagulation factor X) read?
**A.** Its IC50 is 828 nM.

**Q.** Which IC50 (Coagulation factor X) does the source give for `COc1ccc(NC(=O)C(=O)Nc2ccc(OC)cc2C(=O)Nc2ccc(N3CCOCC3=O)cc2)cc1` here?
**A.** The IC50 was 612 nM.

**Q.** For `COc1ccc(NC(=O)c2ccccc2)c(C(=O)Nc2ccc(N3CCCCC3=O)cc2)c1`, which IC50 (Coagulation factor X) is on record?
**A.** Its IC50 is 521 nM.

**Q.** Which results are given for `COc1ccc(NC(=O)c2ccc(Cl)cc2)c(C(=O)Nc2ccc(N3CCCCC3=O)cc2)c1`?
**A.** IC50 (Prothrombin): 48000 nM; Activity [1]: 8.7 µM; IC50 (Coagulation factor X): 23 nM

**Q.** Which IC50 (Coagulation factor X) does the source give for `COc1ccc(NC(=O)c2cccc(Cl)c2)c(C(=O)Nc2ccc(N3CCCCC3=O)cc2)c1` here?
**A.** The IC50 was 183 nM.

**Q.** With `COc1cccc(C(=O)Nc2ccc(OC)cc2C(=O)Nc2ccc(N3CCCCC3=O)cc2)c1` as the compound, how does the IC50 (Coagulation factor X) read?
**A.** Its IC50 is 378 nM.

**Q.** With `COc1ccc(NC(=O)c2ccc(C(=N)N(C)C)cc2)c(C(=O)Nc2ccc(Cl)cn2)c1` [BETRIXABAN] as the compound, how does the IC50 (Prothrombin) read?
**A.** Its IC50 is 18000 nM.

**Q.** And the Activity [1]?
**A.** The Activity was 2.4 µM.
